# Key:
# [1] = Growth inhibition of human QGY7703 cells at 10 uM after 48 hrs by CCK-8 assay relative to control; type: functional; details: QGY-7703, 48 h, read-out: GI
# Method in brief: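 QGY-7703 cells were kept in 1640 medium with 10% FBS and penicillin/streptomycin at 37 °C, 5% CO2, then seeded at 2×10^5 cells/well for 24 h. They were treated once at 10 μM for 48 h, followed by CCK-8 for 3 h and A450. Values are percentage inhibition relative to untreated control cells.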
# [2] = tested on: HepG2; experiment: Cytotoxicity against human HepG2 cells after 48 hrs by CCK-8 assay; type: functional, cell-based; details: HepG2, 48 h
# Method in brief: (§1)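 Cells grown at 37 °C, 5% CO2 in medium with 10% FBS and penicillin/streptomycin: HepG-2 in MEM; QGY-7703, SMMC-7721 and QSG-7701 in 1640 medium. Seeded at 2×10^5 cells/well for 24 h, then exposed to varying compound concentrations or 1% DMSO vehicle for 48 h. CCK-8 added for 3 h more, absorbance read at 450 nm.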
# [3] = Cytotoxicity against human QSG7701 cells after 48 hrs by CCK-8 assay; type: cell-based; details: QSG7701, 48 h; method in brief: as §1
# [4] = tested on: SMMC-7721; experiment: Cytotoxicity against human SMMC7721 cells after 48 hrs by CCK-8 assay; type: functional, cell-based; details: SMMC-7721, 48 h; method in brief: as §1
# [5] = Cytotoxicity against human QGY7703 cells after 48 hrs by CCK-8 assay; type: functional, cell-based; details: QGY-7703, 48 h; method in brief: as §1
# [6] = tested on: QGY-7703; experiment: Induction of apoptosis in human QGY7703 cells assessed as late apoptotic cells at 15 uM after 48 hrs by Annexin V-FITC/propidium iodide staining-based flow cytometric analysis (reference value: 4.25%); type: functional
# Method in brief: (§2)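 QGY-7703 cells were seeded at 5×10^5 cells/mL for 24 h, then given 3.75, 7.5, 15 or 30 μM, or DMSO control, for 48 h. Floating and trypsinized adherent cells were pooled, washed twice in cold PBS and resuspended in binding buffer. They were stained with annexin V-FITC/PI for 15 min at room temperature in the dark and analysed by flow cytometry. Mean ± SD of three independent experiments.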
# [7] = tested on: QGY-7703; experiment: Induction of apoptosis in human QGY7703 cells assessed as late apoptotic cells at 30 uM after 48 hrs by Annexin V-FITC/propidium iodide staining-based flow cytometric analysis (reference value: 4.25%); type: functional; method in brief: as §2
# [8] = tested on: QGY-7703; experiment: Induction of apoptosis in human QGY7703 cells assessed as late apoptotic cells at 3.75 uM after 48 hrs by Annexin V-FITC/propidium iodide staining-based flow cytometric analysis (reference value: 4.25%); type: functional; method in brief: as §2
# [9] = tested on: QGY-7703; experiment: Induction of apoptosis in human QGY7703 cells assessed as late apoptotic cells at 7.5 uM after 48 hrs by Annexin V-FITC/propidium iodide staining-based flow cytometric analysis (reference value: 4.25%); type: functional; method in brief: as §2
# [10] = tested on: QGY-7703; experiment: Induction of apoptosis in human QGY7703 cells assessed as early apoptotic cells at 7.5 uM after 48 hrs by Annexin V-FITC/propidium iodide staining-based flow cytometric analysis (reference value: 2.63%); type: functional; method in brief: as §2
# [11] = tested on: QGY-7703; experiment: Induction of apoptosis in human QGY7703 cells assessed as early apoptotic cells at 30 uM after 48 hrs by Annexin V-FITC/propidium iodide staining-based flow cytometric analysis (reference value: 2.63%); type: functional; method in brief: as §2
# [12] = tested on: QGY-7703; experiment: Induction of apoptosis in human QGY7703 cells assessed as early apoptotic cells at 15 uM after 48 hrs by Annexin V-FITC/propidium iodide staining-based flow cytometric analysis (reference value: 2.63%); type: functional; method in brief: as §2
# [13] = tested on: QGY-7703; experiment: Induction of apoptosis in human QGY7703 cells assessed as early apoptotic cells at 3.75 uM after 48 hrs by Annexin V-FITC/propidium iodide staining-based flow cytometric analysis (reference value: 2.63%); type: functional; method in brief: as §2
Compound,inhibition of growth at 10 µM [1],IC50 [2],IC50 [3],IC50 [4],IC50 [5],other results
COc1cc(OC)c2c(=O)c3ccc(OC)c(OC)c3oc2c1,14.1%,,,,,
COc1ccc2c(=O)c3c(OC)cc(OC)c(-c4cc(C)ccc4C)c3oc2c1OC,54.3%,28.6 µM,90.7 µM,17 µM,24.6 µM,
COc1ccc2c(=O)c3c(OC)cc(OC)c(-c4cccc(C(F)(F)F)c4)c3oc2c1OC,30%,,,,,
COc1ccc2c(=O)c3c(OC)cc(OC)c(-c4cc(C(F)(F)F)cc(C(F)(F)F)c4)c3oc2c1OC,14.2%,,,,,
COc1ccc2c(=O)c3c(OC)cc(OC)c(-c4cc(F)ccc4F)c3oc2c1OC,17.4%,,,,,
COc1cccc(-c2c(OC)cc(OC)c3c(=O)c4ccc(OC)c(OC)c4oc23)c1,55.2%,28.7 µM,48.1 µM,10.6 µM,11.9 µM,
COc1ccc2c(=O)c3c(OC)cc(OC)c(-c4ccc(C(C)C)cc4)c3oc2c1OC,52.7%,32.5 µM,> 100 µM,20.1 µM,26.1 µM,
COc1ccc2c(=O)c3c(OC)cc(OC)c(-c4cccc(C=O)c4)c3oc2c1OC,13%,,,,,
O=c1[nH]cc(F)c(=O)[nH]1 [FLUOROURACIL],,12.5 µM,0.6 µM,14.6 µM,15.7 µM,
COc1ccc2c(=O)c3c(OC)cc(OC)c(-c4cc(F)cc(F)c4)c3oc2c1OC,11.2%,,,,,
COc1ccc2c(=O)c3c(OC)cc(OC)c(-c4ccccc4)c3oc2c1OC,66.5%,19.2 µM,> 100 µM,7.5 µM,6.27 µM,Activity [6]: 18.82%; Activity [7]: 23.27%; Activity [8]: 4.6%; Activity [9]: 12.12%; Activity [10]: 8.63%; Activity [11]: 15.81%; Activity [12]: 10.58%; Activity [13]: 2.61%
COc1cc(OC)cc(-c2c(OC)cc(OC)c3c(=O)c4ccc(OC)c(OC)c4oc23)c1,58%,45 µM,33.1 µM,31.5 µM,31.9 µM,
CCc1ccc(-c2c(OC)cc(OC)c3c(=O)c4ccc(OC)c(OC)c4oc23)cc1,77.1%,28 µM,69.2 µM,16.4 µM,22.6 µM,
COc1ccc2c(=O)c3c(OC)cc(OC)c(-c4ccccc4F)c3oc2c1OC,52.4%,48.9 µM,20.7 µM,26.8 µM,39.6 µM,
COc1ccc2c(=O)c3c(OC)cc(OC)c(-c4ccc(C(F)(F)F)cc4)c3oc2c1OC,5.23%,,,,,
COc1ccc2c(=O)c3c(OC)cc(OC)c(-c4ccc(F)c(F)c4)c3oc2c1OC,5.85%,,,,,
COc1ccc2c(=O)c3c(OC)cc(OC)c(-c4ccc(C=O)cc4)c3oc2c1OC,19.7%,,,,,
COc1ccc2c(=O)c3c(OC)cc(OC)c(-c4ccccc4OC(F)(F)F)c3oc2c1OC,33%,,,,,
COC(=O)c1ccc(-c2c(OC)cc(OC)c3c(=O)c4ccc(OC)c(OC)c4oc23)cc1,-5.48%,,,,,
COc1ccc2c(=O)c3c(OC)cc(OC)c(-c4ccc(C)cc4)c3oc2c1OC,68.1%,24.6 µM,66.3 µM,3.15 µM,14.1 µM,
COc1ccc2c(=O)c3c(OC)cc(OC)c(-c4ccc(C(C)=O)cc4)c3oc2c1OC,13.2%,,,,,
COc1ccc2c(=O)c3c(OC)cc(OC)c(-c4ccc(OC(F)(F)F)cc4)c3oc2c1OC,0.53%,,,,,
COc1ccc2c(=O)c3c(OC)cc(OC)c(-c4ccc(C(C)(C)C)cc4)c3oc2c1OC,56.3%,39.2 µM,> 100 µM,18.2 µM,33.1 µM,
COc1ccc2c(=O)c3c(OC)cc(OC)c(-c4ccc(S(C)(=O)=O)cc4)c3oc2c1OC,1.59%,,,,,
COc1ccc2c(=O)c3c(OC)cc(OC)c(-c4cccnc4)c3oc2c1OC,18%,,,,,
COc1ccc2c(=O)c3c(OC)cc(OC)c(-c4ccc(F)cc4)c3oc2c1OC,13.9%,,,,,
COc1ccc2c(=O)c3c(OC)cc(OC)c(-c4cccc(F)c4)c3oc2c1OC,35.2%,,,,,
COc1ccc2c(=O)c3c(OC)cc(OC)c(-c4cccc(C#N)c4)c3oc2c1OC,-4.17%,,,,,
COc1ccc2c(=O)c3c(OC)cc(OC)c(-c4ccc(C#N)cc4)c3oc2c1OC,-1.84%,,,,,
COc1ccc2c(=O)c3c(OC)cc(OC)c(-c4cccc(C)c4)c3oc2c1OC,51.4%,5 µM,> 100 µM,14.8 µM,13.3 µM,
